Test results as given in ChEMBL document CHEMBL1121797, “Studies on chiral interactions of 1-(2,5-dimethoxy-4-methylphenyl)-2-aminopropane and the corresponding N-hydroxy metabolites with cytochrome P-450” (J Med Chem, 1981).
Where “and” joins values, the source holds several entries; their conditions need not be identical. Identical values can stand only once.

Legend:
Cytochrome P450 2C19 [1] = target: T1, Cytochrome P450 2C19 (Homo sapiens, UniProt P33261); test: Percent inhibition of formation of metabolic intermediate complex between Cytochrome P450 and compound 1ab (30 uM) initially, following incubation at compound concentration of 20 uM; format: ADME, Oryctolagus cuniculus; settings: rabbit, probe compound 1ab (30 uM)
In short: (§1)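 Rabbit liver microsomes (2 mg protein/mL; Tris-Cl/KCl/MgSO4 buffer, 0.1 mM EDTA) plus NADPH, at 37 °C, were preincubated with racemic or enantiomeric amine 1. The 457-nm complex was monitored until it plateaued (6–8 min), then racemic hydroxylamine 2 was added. Initial rate and plateau extent of complex formation came from dual-wavelength ΔA457–500 nm versus time tracings.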

Cytochrome P450 2C19 [2] = target: T1, Cytochrome P450 2C19; test: Percent inhibition of formation of metabolic intermediate complex between Cytochrome P450 and compound 1a (30 uM) initially, following incubation at compound concentration of 30 uM; format: ADME, Oryctolagus cuniculus; settings: rabbit, probe compound 1a (30 uM)
In short: (§2)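 Inverse cross-inhibition in NADPH-supplemented rabbit liver microsomes at 37 °C. Preincubation with racemic hydroxylamine at 0–30 μM, monitoring 457-nm complex formation. The amine was then added at 30 μM, or racemic hydroxylamine at 30 μM. Initial rate and plateau extent were taken from ΔA457–500 nm tracings. Percent inhibition is relative to incubation in fresh microsomes.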

Cytochrome P450 2C19 [3] = target: T1, Cytochrome P450 2C19; test: Percent inhibition of formation of metabolic intermediate complex between Cytochrome P450 and compound 1ab (30 uM) on extent, following incubation at compound concentration of 20 uM; format: ADME, Oryctolagus cuniculus; settings: rabbit, probe compound 1ab (30 uM); in short: as §1
Cytochrome P450 2C19 [4] = target: T1, Cytochrome P450 2C19; test: Extent of complex formation with 15 uM compound; format: ADME, Oryctolagus cuniculus; settings: rabbit
Cytochrome P450 2C19 [5] = target: T1, Cytochrome P450 2C19; test: (§3) Extent of complex formation with 20 uM compound; format: ADME, Oryctolagus cuniculus; settings: rabbit
Cytochrome P450 2C19 [6] = target: T1, Cytochrome P450 2C19; test: (§4) Extent of complex formation with 30 uM compound; format: ADME, Oryctolagus cuniculus; settings: rabbit
Cytochrome P450 2C19 [7] = target: T1, Cytochrome P450 2C19; test: Percent inhibition of formation of metabolic intermediate complex between Cytochrome P450 and compound 1a (30 uM) on extent, on pre-incubation with compound concentration of 0 uM; format: ADME, Oryctolagus cuniculus; settings: rabbit, probe compound 1a (30 uM)
In short: (§5)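 Hepatic microsomes came from male Dutch rabbits, fasted 24 h. They were diluted to 2 mg protein/mL in 50 mM Tris-Cl with 150 mM KCl, 10 mM MgSO4 and 0.1 mM EDTA, with NADPH added, at 37 °C. Microsomes were preincubated with racemic hydroxylamine 2, then 30 µM 1a or 30 µM racemic 2 was added. Complex formation was followed as ΔA457–500 nm, and inhibition of rate and extent (plateau) was calculated.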

Cytochrome P450 2C19 [8] = target: T1, Cytochrome P450 2C19; test: Percent inhibition of formation of metabolic intermediate complex between Cytochrome P450 and compound 1a (30 uM) initially, on pre-incubation with compound concentration of 0 uM; format: ADME, Oryctolagus cuniculus; settings: rabbit, probe compound 1a (30 uM); in short: as §2
Cytochrome P450 2C19 [9] = target: T1, Cytochrome P450 2C19; test: Initial rate of complex formation with 20 uM compound; format: ADME, Oryctolagus cuniculus; settings: rabbit
Cytochrome P450 2C19 [10] = target: T1, Cytochrome P450 2C19; test: as §4; format: ADME, Oryctolagus cuniculus; settings: rabbit; remark: listed apart in the source
Cytochrome P450 2C19 [11] = target: T1, Cytochrome P450 2C19; test: Initial rate of complex formation with 15 uM compound; format: ADME, Oryctolagus cuniculus; settings: rabbit
Cytochrome P450 2C19 [12] = target: T1, Cytochrome P450 2C19; test: Initial rate of complex formation with 5 uM compound; format: ADME, Oryctolagus cuniculus; settings: rabbit
Cytochrome P450 2C19 [13] = target: T1, Cytochrome P450 2C19; test: Percent inhibition of formation of metabolic intermediate complex between Cytochrome P450 and compound 1a (30 uM) initially, on pre-incubation with compound concentration of 15 uM; format: ADME, Oryctolagus cuniculus; settings: rabbit, probe compound 1a (30 uM); in short: as §2
Cytochrome P450 2C19 [14] = target: T1, Cytochrome P450 2C19; test: as §3; format: ADME, Oryctolagus cuniculus; settings: rabbit; remark: listed apart in the source
Cytochrome P450 2C19 [15] = target: T1, Cytochrome P450 2C19; test: Percent inhibition of formation of metabolic intermediate complex between Cytochrome P450 and compound 1a (30 uM) initially, following incubation at compound concentration of 20 uM; format: ADME, Oryctolagus cuniculus; settings: rabbit, probe compound 1a (30 uM)
Cytochrome P450 2C19 [16] = target: T1, Cytochrome P450 2C19; test: (§6) Initial rate of complex formation with 30 uM compound; format: ADME, Oryctolagus cuniculus; settings: rabbit
Cytochrome P450 2C19 [17] = target: T1, Cytochrome P450 2C19; test: Percent inhibition of formation of metabolic intermediate complex between Cytochrome P450 and compound 1a (30 uM) on extent, following incubation at compound concentration of 5 uM; format: ADME, Oryctolagus cuniculus; settings: rabbit, probe compound 1a (30 uM); in short: as §5
Cytochrome P450 2C19 [18] = target: T1, Cytochrome P450 2C19; test: as §6; format: ADME, Oryctolagus cuniculus; settings: rabbit; remark: listed apart in the source
Cytochrome P450 2C19 [19] = target: T1, Cytochrome P450 2C19; test: Percent inhibition of formation of metabolic intermediate complex between Cytochrome P450 and compound 1a (30 uM) initially, on pre-incubation with compound concentration of 30 uM; format: ADME, Oryctolagus cuniculus; settings: rabbit, probe compound 1a (30 uM); in short: as §2
Cytochrome P450 2C19 [20] = target: T1, Cytochrome P450 2C19; test: Percent inhibition of formation of metabolic intermediate complex between Cytochrome P450 and compound 1a (30 uM) on extent, following incubation at compound concentration of 15 uM; format: ADME, Oryctolagus cuniculus; settings: rabbit, probe compound 1a (30 uM); in short: as §5
Cytochrome P450 2C19 [21] = target: T1, Cytochrome P450 2C19; test: Percent inhibition of formation of metabolic intermediate complex between Cytochrome P450 and compound 1a (30 uM) initially, following incubation at compound concentration of 0 uM; format: ADME, Oryctolagus cuniculus; settings: rabbit, probe compound 1a (30 uM); in short: as §2
[22] = Extent rates of formation of metabolic intermediate Cytochrome P-450 at compound concentration of 30 uM; format: ADME
In short: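 Rabbit liver microsomes at 2 mg protein/mL with 0.1 mM EDTA, 37 °C, substrate 30 μM. Complex formation started with 0.4 mM NADPH and followed by dual-wavelength absorbance, 457 vs 500 nm. Initial rate is the initial slope, ΔA×10^4 per nmol P-450 per min. Extent is the plateau absorbance. Lag is the time from NADPH addition to first 457-nm chromophore. Triplicate or single runs.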

Cytochrome P450 2C19 [23] = target: T1, Cytochrome P450 2C19; test: Percent inhibition of formation of metabolic intermediate complex between Cytochrome P450 and compound 1a (30 uM) on extent, on pre-incubation with compound concentration of 15 uM; format: ADME, Oryctolagus cuniculus; settings: rabbit, probe compound 1a (30 uM); in short: as §5
Cytochrome P450 2C19 [24] = target: T1, Cytochrome P450 2C19; test: as §4; format: ADME, Oryctolagus cuniculus; settings: rabbit; remark: listed apart in the source

T1 sequence (P33261 whole entry): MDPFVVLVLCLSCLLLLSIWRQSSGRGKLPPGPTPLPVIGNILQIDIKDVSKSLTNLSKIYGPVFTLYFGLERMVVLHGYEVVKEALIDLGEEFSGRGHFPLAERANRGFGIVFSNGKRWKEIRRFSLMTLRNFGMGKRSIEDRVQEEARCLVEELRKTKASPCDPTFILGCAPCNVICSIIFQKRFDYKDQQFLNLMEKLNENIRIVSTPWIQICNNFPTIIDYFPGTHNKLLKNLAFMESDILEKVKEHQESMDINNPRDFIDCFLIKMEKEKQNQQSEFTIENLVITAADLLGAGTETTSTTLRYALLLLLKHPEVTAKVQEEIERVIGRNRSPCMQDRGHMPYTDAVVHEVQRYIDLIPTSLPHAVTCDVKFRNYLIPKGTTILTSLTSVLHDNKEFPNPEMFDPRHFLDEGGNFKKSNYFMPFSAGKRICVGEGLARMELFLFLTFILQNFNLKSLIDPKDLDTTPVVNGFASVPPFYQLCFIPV

`COc1cc(C[C@@H](C)NO)c(OC)cc1C.COc1cc(C[C@H](C)NO)c(OC)cc1C` showed an inhibition at 20 µM (Cytochrome P450 2C19 [1]) of 30%, an inhibition at 30 µM (Cytochrome P450 2C19 [2]) of 74% and an inhibition at 20 µM (Cytochrome P450 2C19 [3]) of 12%. The Complex_formation (Cytochrome P450 2C19 [4]) was 97 deltaA.10^4nmol-1, the Complex_formation (Cytochrome P450 2C19 [5]) was 85 deltaA.10^4nmol-1 and the Complex_formation (Cytochrome P450 2C19 [6]) was 139 deltaA.10^4nmol-1 and 135 deltaA.10^4nmol-1. The inhibition at 0 uM (Cytochrome P450 2C19 [7]) was 0%, the inhibition at 0 uM (Cytochrome P450 2C19 [8]) was 0% and the Initial_rate (Cytochrome P450 2C19 [9]) was 89 deltaA.10^4nmol-1.min-1. For the same compound, the Complex_formation (Cytochrome P450 2C19 [10]) was 27 deltaA.10^4nmol-1, the Initial_rate (Cytochrome P450 2C19 [11]) was 131 deltaA.10^4nmol-1.min-1 and the Initial_rate (Cytochrome P450 2C19 [12]) was 52 deltaA.10^4nmol-1.min-1. For the same compound, the inhibition at 15 µM (Cytochrome P450 2C19 [13]) was 100%, the Complex_formation (Cytochrome P450 2C19 [14]) was 109 deltaA.10^4nmol-1 and the inhibition at 20 µM (Cytochrome P450 2C19 [15]) was 29%. For the same compound, the Initial_rate (Cytochrome P450 2C19 [16]) was 5.5 deltaA.10^4nmol-1.min-1, the inhibition at 5 µM (Cytochrome P450 2C19 [17]) was 39% and the Initial_rate (Cytochrome P450 2C19 [18]) was 12.4 deltaA.10^4nmol-1.min-1. It also gave an inhibition at 30 µM (Cytochrome P450 2C19 [19]) of 100%, an inhibition at 15 µM (Cytochrome P450 2C19 [20]) of 46% and an inhibition at 0 uM (Cytochrome P450 2C19 [21]) of 30%. It also gave a Rate [22] of 131, an inhibition at 15 µM (Cytochrome P450 2C19 [23]) of 100% and a Complex_formation (Cytochrome P450 2C19 [24]) of 30 deltaA.10^4nmol-1.
